{"source": "paper PMC11959361", "about": "(RSC Advances, 2025)", "key": {"[1]": {"test_system": "MCF7 (human breast cancer) cell line", "test": "MTT cytotoxicity assay, MCF7", "type": "cell-based", "details": "MCF7, 24 h", "outline": "(§1)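 Cells seeded at 5000 per well in Eagle's MEM with 10% fetal calf serum, 2 mM L-glutamine, penicillin and streptomycin, then held 24 h at 37 °C, 5% CO2. Serial concentrations of test compound in DMSO were added for 24 h, with PTX and DOX as references. MTT was added for 4 h at 37 °C. Formazan was dissolved in ethanol and read at 570 nm. Percent inhibition was computed against control and blank.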"}, "[2]": {"test_system": "C26 (colon carcinoma) cell line", "test": "MTT cytotoxicity assay, C26", "type": "cell-based", "details": "24 h", "outline": "as §1"}, "[3]": {"test_system": "BAEC (bovine aorta endothelial) normal cell line", "test": "MTT cytotoxicity assay, BAEC normal cells", "type": "cell-based", "details": "24 h with compound, IC50 ± SEM", "outline": "as §1"}, "MCF7 and C26 cell lines": {"test_system": "MCF7 and C26 cell lines", "test": "MTT cytotoxicity, stated over both cancer cell lines together", "type": "cell-based", "details": "Homo sapiens, MCF7, read-out: IC50 over MCF7 and C26", "outline": "as §1"}, "[4]": {"test_system": "MCF7, A549 (non-small cell lung cancer) and HDFs (non-cancerous human dermal fibroblasts)", "details": "doxorubicin value compared for healthy cells ref 20; cited from earlier work"}}}
{"compound": "Clc1ccc(Nc2nc(Cl)nc(Cl)n2)cc1", "note": "[1a, 4,6-Dichloro-N-(4-chlorophenyl)-1,3,5-triazin-2-amine]", "values": [{"measurement": "IC50", "setting": "[1]", "result": "5.35 ± 1.05", "unit": "µM"}, {"measurement": "IC50", "setting": "[2]", "result": "13.5 ± 0.24", "unit": "µM"}]}
{"compound": "Fc1ccc(Nc2nc(Cl)nc(Cl)n2)cc1", "note": "[1b, 4,6-Dichloro-N-(4-fluorophenyl)-1,3,5-triazin-2-amine]", "values": [{"measurement": "IC50", "setting": "[1]", "result": "7.89 ± 1.8", "unit": "µM"}, {"measurement": "IC50", "setting": "[2]", "result": "9.1 ± 0.61", "unit": "µM"}]}
{"compound": "COc1ccc(Nc2nc(Cl)nc(Cl)n2)cc1", "note": "[1c, 4,6-Dichloro-N-(4-methoxyphenyl)-1,3,5-triazin-2-amine]", "values": [{"measurement": "IC50", "setting": "[1]", "result": "1.77 ± 0.05", "unit": "µM"}, {"measurement": "IC50", "setting": "[2]", "result": "9.89 ± 0.17", "unit": "µM"}]}
{"compound": "Cc1ccc(Nc2nc(Cl)nc(Cl)n2)cc1", "note": "[1d, 4,6-Dichloro-N-(p-tolyl)-1,3,5-triazin-2-amine]", "values": [{"measurement": "IC50", "setting": "[1]", "result": "0.2 ± 0.11", "unit": "µM"}, {"measurement": "IC50", "setting": "[2]", "result": "9.99 ± 0.59", "unit": "µM"}]}
{"compound": "O=[N+]([O-])c1ccc(Nc2nc(Cl)nc(Cl)n2)cc1", "note": "[1e, 4,6-Dichloro-N-(4-nitrophenyl)-1,3,5-triazin-2-amine]", "values": [{"measurement": "IC50", "setting": "[1]", "result": "10.3 ± 1.51", "unit": "µM"}, {"measurement": "IC50", "setting": "[2]", "result": "48.3 ± 1.94", "unit": "µM"}]}
{"compound": "Clc1ccc(Nc2nc(N3CCCCC3)nc(N3CCCCC3)n2)cc1", "note": "[2a, N-(4-Chlorophenyl)-4,6-di(piperidin-1-yl)-1,3,5-triazin-2-amine]", "values": [{"measurement": "IC50", "setting": "[1]", "result": "23.6 ± 2.56", "unit": "µM"}, {"measurement": "IC50", "setting": "[2]", "result": "47.5 ± 2.86", "unit": "µM"}, {"measurement": "IC50", "setting": "[3]; Bos taurus, BAEC, 24 h", "result": "49 ± 3.16", "unit": "µM"}]}
{"compound": "Fc1ccc(Nc2nc(N3CCCCC3)nc(N3CCCCC3)n2)cc1", "note": "[2b, N-(4-Fluorophenyl)-4,6-di(piperidin-1-yl)-1,3,5-triazin-2-amine]", "values": [{"measurement": "IC50", "setting": "[1]", "result": "32.9 ± 4.23", "unit": "µM"}, {"measurement": "IC50", "setting": "[2]", "result": "33.6 ± 1.86", "unit": "µM"}, {"measurement": "IC50", "setting": "[3]; Bos taurus, BAEC, 24 h", "result": "21.2 ± 2.4", "unit": "µM"}]}
{"compound": "COc1ccc(Nc2nc(N3CCCCC3)nc(N3CCCCC3)n2)cc1", "note": "[2c, N-(4-Methoxyphenyl)-4,6-di(piperidin-1-yl)-1,3,5-triazin-2-amine]", "values": [{"measurement": "IC50", "setting": "[1]", "result": "50.9 ± 8.54", "unit": "µM"}, {"measurement": "IC50", "setting": "[2]", "result": "99.4 ± 14.1", "unit": "µM"}, {"measurement": "IC50", "setting": "[3]; Bos taurus, BAEC, 24 h", "result": "15.1 ± 1.98", "unit": "µM"}]}
{"compound": "Cc1ccc(Nc2nc(N3CCCCC3)nc(N3CCCCC3)n2)cc1", "note": "[2d, 4,6-Di(piperidin-1-yl)-N-(p-tolyl)-1,3,5-triazin-2-amine]", "values": [{"measurement": "IC50", "setting": "[1]", "result": "6.54 ± 1.16", "unit": "µM"}, {"measurement": "IC50", "setting": "[2]", "result": "0.38 ± 0.23", "unit": "µM"}, {"measurement": "IC50", "setting": "[3]; Bos taurus, BAEC, 24 h", "result": "1.84 ± 0.64", "unit": "µM"}]}
{"compound": "O=[N+]([O-])c1ccc(Nc2nc(N3CCCCC3)nc(N3CCCCC3)n2)cc1", "note": "[2e, N-(4-Nitrophenyl)-4,6-di(piperidin-1-yl)-1,3,5-triazin-2-amine]", "values": [{"measurement": "IC50", "setting": "[1]", "result": "26.1 ± 1.86", "unit": "µM"}, {"measurement": "IC50", "setting": "[2]", "result": "8.28 ± 1.9", "unit": "µM"}, {"measurement": "IC50", "setting": "[3]; Bos taurus, BAEC, 24 h", "result": "315 ± 9.53", "unit": "µM"}]}
{"compound": "Clc1ccc(Nc2nc(N3CCOCC3)nc(N3CCOCC3)n2)cc1", "note": "[3a, N-(4-Chlorophenyl)-4,6-dimorpholino-1,3,5-triazin-2-amine]", "values": [{"measurement": "IC50", "setting": "[1]", "result": "42.4 ± 4.48", "unit": "µM"}, {"measurement": "IC50", "setting": "[2]", "result": "1.21 ± 0.47", "unit": "µM"}, {"measurement": "IC50", "setting": "[3]; Bos taurus, BAEC, 24 h", "result": "41.2 ± 2.55", "unit": "µM"}]}
{"compound": "Fc1ccc(Nc2nc(N3CCOCC3)nc(N3CCOCC3)n2)cc1", "note": "[3b, N-(4-Fluorophenyl)-4,6-dimorpholino-1,3,5-triazin-2-amine]", "values": [{"measurement": "IC50", "setting": "[1]", "result": "6.19 ± 1.2", "unit": "µM"}, {"measurement": "IC50", "setting": "[2]", "result": "24.5 ± 0.86", "unit": "µM"}, {"measurement": "IC50", "setting": "[3]; Bos taurus, BAEC, 24 h", "result": "7.98 ± 0.97", "unit": "µM"}]}
{"compound": "COc1ccc(Nc2nc(N3CCOCC3)nc(N3CCOCC3)n2)cc1", "note": "[3c, N-(4-Methoxyphenyl)-4,6-dimorpholino-1,3,5-triazin-2-amine]", "values": [{"measurement": "IC50", "setting": "[1]", "result": "43.5 ± 4.23", "unit": "µM"}, {"measurement": "IC50", "setting": "[2]", "result": "76.8 ± 8.45", "unit": "µM"}, {"measurement": "IC50", "setting": "[3]; Bos taurus, BAEC, 24 h", "result": "2.01 ± 0.59", "unit": "µM"}]}
{"compound": "Cc1ccc(Nc2nc(N3CCOCC3)nc(N3CCOCC3)n2)cc1", "note": "[3d, 4,6-Dimorpholino-N-(p-tolyl)-1,3,5-triazin-2-amine]", "values": [{"measurement": "IC50", "setting": "[1]", "result": "22.3 ± 1.49", "unit": "µM"}, {"measurement": "IC50", "setting": "[2]", "result": "16.3 ± 2.22", "unit": "µM"}, {"measurement": "IC50", "setting": "[3]; Bos taurus, BAEC, 24 h", "result": "0.57 ± 0.24", "unit": "µM"}]}
{"compound": "O=[N+]([O-])c1ccc(Nc2nc(N3CCOCC3)nc(N3CCOCC3)n2)cc1", "note": "[3e, 4,6-Dimorpholino-N-(4-nitrophenyl)-1,3,5-triazin-2-amine]", "values": [{"measurement": "IC50", "setting": "[1]", "result": "13.7 ± 1.96", "unit": "µM"}, {"measurement": "IC50", "setting": "[2]", "result": "14.7 ± 1.7", "unit": "µM"}, {"measurement": "IC50", "setting": "[3]", "result": "86.3 ± 6.79", "unit": "µM"}, {"measurement": "IC50", "setting": "[3]; Bos taurus, BAEC, 24 h", "result": 86.2, "unit": "µM"}]}
{"compound": "COc1cccc2c1C(=O)c1c(O)c3c(c(O)c1C2=O)C[C@@](O)(C(=O)CO)C[C@@H]3O[C@H]1C[C@H](N)[C@H](O)[C@H](C)O1", "note": "[DOX, Doxorubicin, reference compound]", "values": [{"measurement": "IC50", "setting": "[1]", "result": "10.5 ± 0.86", "unit": "µM"}, {"measurement": "IC50", "setting": "[2]", "result": "8.06 ± 1.02", "unit": "µM"}, {"measurement": "IC50", "setting": "[3]; Bos taurus, BAEC, 24 h", "result": "4.79 ± 0.53", "unit": "µM"}, {"measurement": "IC50", "setting": "MCF7 and C26 cell lines", "result": "8.06 to 10.5", "unit": "µM"}, {"measurement": "IC50", "setting": "[4]", "result": 0.42, "unit": "µM"}]}
{"compound": "CC(=O)O[C@H]1C(=O)[C@@]2(C)[C@H]([C@H](OC(=O)c3ccccc3)[C@]3(O)C[C@H](OC(=O)[C@H](O)[C@@H](NC(=O)c4ccccc4)c4ccccc4)C(C)=C1C3(C)C)[C@]1(OC(C)=O)CO[C@@H]1C[C@@H]2O", "note": "[PTX, Paclitaxel, reference compound]", "values": [{"measurement": "IC50", "setting": "[1]", "result": "2.35 ± 0.14", "unit": "µM"}, {"measurement": "IC50", "setting": "[2]", "result": "4.32 ± 0.52", "unit": "µM"}, {"measurement": "IC50", "setting": "[3]; Bos taurus, BAEC, 24 h", "result": "2.67 ± 0.41", "unit": "µM"}, {"measurement": "IC50", "setting": "MCF7 and C26 cell lines", "result": "2.35 to 4.32", "unit": "µM"}]}
